From ChEMBL document CHEMBL2176944, “2-(3-Oxo-1,3-diphenylpropyl)malonic acids as potent allosteric ligands of the PIF pocket of phosphoinositide-dependent kinase-1: development and prodrug concept” (J Med Chem, 2012) come the findings set out here.

Activity calls are given as the source filed them. No cut-off for these calls is given here.

Experiment [1] has as its target T1, 3-phosphoinositide-dependent protein kinase 1 (Homo sapiens) (UniProt O15530).
T1 sequence (whole entry): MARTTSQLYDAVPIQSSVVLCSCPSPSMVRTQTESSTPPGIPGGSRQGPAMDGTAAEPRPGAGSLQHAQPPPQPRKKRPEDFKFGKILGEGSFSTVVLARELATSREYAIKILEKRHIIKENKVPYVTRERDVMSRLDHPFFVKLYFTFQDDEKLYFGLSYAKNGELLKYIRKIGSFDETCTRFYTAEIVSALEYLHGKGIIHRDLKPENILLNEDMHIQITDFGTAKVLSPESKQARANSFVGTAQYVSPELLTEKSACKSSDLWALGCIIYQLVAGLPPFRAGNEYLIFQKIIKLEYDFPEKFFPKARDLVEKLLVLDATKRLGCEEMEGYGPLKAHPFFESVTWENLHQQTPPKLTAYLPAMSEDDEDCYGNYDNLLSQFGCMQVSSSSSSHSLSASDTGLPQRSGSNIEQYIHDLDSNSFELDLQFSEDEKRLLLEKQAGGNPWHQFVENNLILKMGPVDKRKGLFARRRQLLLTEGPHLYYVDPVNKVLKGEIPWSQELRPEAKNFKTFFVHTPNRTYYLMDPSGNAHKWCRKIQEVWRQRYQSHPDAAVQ
Put plainly: Activation of PDK1 using KTFCGTPEYLAPEVRR as substrate and [gamma32P]-ATP/Mg2+ by phosphor imaging analysis relative to control. Summed up:
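Radioactive kinase assay with 0.25 μM PDK1 and [γ32P]ATP. Phosphorylated peptide was captured on P81 phosphocellulose paper and detected by phosphorimaging. Activation is expressed relative to DMSO control (=100%). AC50 is the concentration giving half-maximal activation. Values are the mean of at least two independent experiments.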

Experiment [2] has as its target T1, 3-phosphoinositide-dependent protein kinase 1 (Homo sapiens). Nature of the experiment: Increase in thermal stability of PDK1 assessed as concentration required to increase 1.5 degC thermal stability by differential scanning fluorimetry. Summed up:
(§1)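 PDK1 (1 μM) in 10 mM HEPES pH 7.5, 150 mM NaCl, 1 mM DTT and 1/1000 SYPRO Orange, with ligand at 1% final DMSO, was heated from 25–70 °C in 0.3 °C steps. Tm came from a Boltzmann fit, and ΔTm is relative to DMSO control, each point from duplicates. EC50 was fitted from ΔTm versus concentration, along with the concentration giving a 1.5 °C shift.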
In general terms: DSF heats the sample and reads unfolding from a dye or from intrinsic fluorescence.

The target of experiment [3] is T2, 3-phosphoinositide-dependent protein kinase 1 (Homo sapiens, UniProt O15530).
T2 sequence (O15530 whole entry): T1 sequence (whole entry)
Put plainly: Increase in thermal stability of PDK1 by differential scanning fluorimetry. The essentials: as §1

The target of experiment [4] is T1, 3-phosphoinositide-dependent protein kinase 1 (Homo sapiens). Nature of the experiment: Increase in thermal stability of PDK1 by differential scanning fluorimetry relative to control. The essentials: as §1
Experiment [5] has as its target Serine/threonine-protein kinase N2 (Homo sapiens) (UniProt Q16513). Put plainly: Activation of PRK2 at 50 uM relative to control.
A short description of experiment [6]: Activation of PKA at 2 uM relative to control.
Experiment [7] is described as follows: Activation of PKA at 50 uM relative to control.
In experiment [8] the target is Ribosomal protein S6 kinase beta-1 (Homo sapiens) (UniProt P23443). Nature of the experiment: Activation of S6K1 at 2 uM relative to control.
Ribosomal protein S6 kinase beta-1 (Homo sapiens), sequence (P23443 whole entry, looked up): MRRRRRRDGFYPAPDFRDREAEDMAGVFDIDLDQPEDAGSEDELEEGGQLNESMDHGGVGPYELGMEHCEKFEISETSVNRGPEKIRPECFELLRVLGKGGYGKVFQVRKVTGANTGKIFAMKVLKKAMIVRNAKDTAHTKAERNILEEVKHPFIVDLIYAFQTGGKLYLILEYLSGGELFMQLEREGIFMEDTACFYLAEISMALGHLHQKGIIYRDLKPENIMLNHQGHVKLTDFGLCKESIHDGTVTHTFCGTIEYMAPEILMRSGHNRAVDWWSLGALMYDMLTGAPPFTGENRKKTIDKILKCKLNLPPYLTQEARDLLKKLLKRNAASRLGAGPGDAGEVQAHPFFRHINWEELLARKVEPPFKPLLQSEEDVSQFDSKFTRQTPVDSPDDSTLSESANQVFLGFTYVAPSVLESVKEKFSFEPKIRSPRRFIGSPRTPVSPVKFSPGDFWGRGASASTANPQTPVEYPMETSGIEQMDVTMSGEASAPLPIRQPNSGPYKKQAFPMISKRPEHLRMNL
Experiment [9] has as its target T3, Serine/threonine-protein kinase Sgk1 (Homo sapiens) (UniProt O00141).
T3 sequence (whole entry): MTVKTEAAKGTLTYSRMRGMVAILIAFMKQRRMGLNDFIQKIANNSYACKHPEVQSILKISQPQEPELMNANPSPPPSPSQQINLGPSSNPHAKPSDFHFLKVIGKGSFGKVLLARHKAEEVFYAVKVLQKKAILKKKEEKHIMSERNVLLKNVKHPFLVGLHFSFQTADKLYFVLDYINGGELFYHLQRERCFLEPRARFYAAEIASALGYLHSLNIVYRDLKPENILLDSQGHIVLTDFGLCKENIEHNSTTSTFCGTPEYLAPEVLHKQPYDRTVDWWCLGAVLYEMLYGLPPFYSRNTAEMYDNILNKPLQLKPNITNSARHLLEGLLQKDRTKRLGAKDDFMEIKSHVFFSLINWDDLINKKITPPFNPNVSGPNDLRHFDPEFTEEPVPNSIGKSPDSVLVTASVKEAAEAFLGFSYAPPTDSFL
Nature of the experiment: Activation of SGK at 50 uM relative to control.

The target of experiment [10] is T4, Protein kinase C zeta type (Homo sapiens) (UniProt Q05513).
T4 sequence (whole entry): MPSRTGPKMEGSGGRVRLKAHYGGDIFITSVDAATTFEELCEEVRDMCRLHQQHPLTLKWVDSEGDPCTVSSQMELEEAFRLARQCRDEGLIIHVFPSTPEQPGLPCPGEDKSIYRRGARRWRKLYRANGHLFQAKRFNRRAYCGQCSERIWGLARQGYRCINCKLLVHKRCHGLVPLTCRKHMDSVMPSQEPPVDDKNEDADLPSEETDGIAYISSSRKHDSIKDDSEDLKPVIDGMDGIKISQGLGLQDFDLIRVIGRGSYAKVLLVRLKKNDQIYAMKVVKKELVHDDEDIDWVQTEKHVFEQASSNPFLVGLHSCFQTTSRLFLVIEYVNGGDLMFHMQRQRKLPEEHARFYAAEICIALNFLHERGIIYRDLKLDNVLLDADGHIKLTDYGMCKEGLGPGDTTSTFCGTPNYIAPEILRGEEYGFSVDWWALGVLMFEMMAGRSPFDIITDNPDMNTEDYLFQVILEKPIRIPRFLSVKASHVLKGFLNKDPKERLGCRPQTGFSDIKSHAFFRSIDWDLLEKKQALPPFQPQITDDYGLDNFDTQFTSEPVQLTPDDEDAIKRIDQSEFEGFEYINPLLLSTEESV
Put plainly: Activation of PKCzeta at 50 uM relative to control.

Experiment [11] addresses T3, Serine/threonine-protein kinase Sgk1 (Homo sapiens). Put plainly: Activation of SGK at 2 uM relative to control.
Experiment [12] has as its target RAC-alpha serine/threonine-protein kinase (Homo sapiens) (UniProt P31749). Put plainly: Activation of PKBalpha at 2 uM relative to control.
Experiment [13] has as its target Ribosomal protein S6 kinase beta-1 (Homo sapiens) (UniProt P23443). Nature of the experiment: Activation of S6K1 at 50 uM relative to control.
Experiment [14] deals with RAC-alpha serine/threonine-protein kinase (Homo sapiens) (UniProt P31749). Put plainly: Activation of PKBalpha at 50 uM relative to control.
RAC-alpha serine/threonine-protein kinase (Homo sapiens), sequence (P31749 whole entry): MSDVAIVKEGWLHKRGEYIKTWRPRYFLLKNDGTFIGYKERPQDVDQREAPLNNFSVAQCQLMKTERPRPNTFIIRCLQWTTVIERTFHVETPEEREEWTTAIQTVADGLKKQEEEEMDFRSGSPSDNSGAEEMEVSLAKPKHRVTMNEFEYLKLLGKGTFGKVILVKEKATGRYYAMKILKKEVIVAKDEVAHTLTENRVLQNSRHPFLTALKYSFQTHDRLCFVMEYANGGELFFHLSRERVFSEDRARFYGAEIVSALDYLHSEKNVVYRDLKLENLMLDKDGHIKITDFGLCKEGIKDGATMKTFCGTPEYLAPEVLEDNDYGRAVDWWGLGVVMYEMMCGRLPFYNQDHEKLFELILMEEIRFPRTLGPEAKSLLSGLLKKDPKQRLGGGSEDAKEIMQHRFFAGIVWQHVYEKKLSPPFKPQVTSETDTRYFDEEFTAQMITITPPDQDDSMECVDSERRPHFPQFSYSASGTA
The target in experiment [15] is Serine/threonine-protein kinase N2 (Homo sapiens) (UniProt Q16513). Put plainly: Activation of PRK2 at 2 uM relative to control.
Serine/threonine-protein kinase N2 (Homo sapiens), sequence (Q16513 whole entry, looked up): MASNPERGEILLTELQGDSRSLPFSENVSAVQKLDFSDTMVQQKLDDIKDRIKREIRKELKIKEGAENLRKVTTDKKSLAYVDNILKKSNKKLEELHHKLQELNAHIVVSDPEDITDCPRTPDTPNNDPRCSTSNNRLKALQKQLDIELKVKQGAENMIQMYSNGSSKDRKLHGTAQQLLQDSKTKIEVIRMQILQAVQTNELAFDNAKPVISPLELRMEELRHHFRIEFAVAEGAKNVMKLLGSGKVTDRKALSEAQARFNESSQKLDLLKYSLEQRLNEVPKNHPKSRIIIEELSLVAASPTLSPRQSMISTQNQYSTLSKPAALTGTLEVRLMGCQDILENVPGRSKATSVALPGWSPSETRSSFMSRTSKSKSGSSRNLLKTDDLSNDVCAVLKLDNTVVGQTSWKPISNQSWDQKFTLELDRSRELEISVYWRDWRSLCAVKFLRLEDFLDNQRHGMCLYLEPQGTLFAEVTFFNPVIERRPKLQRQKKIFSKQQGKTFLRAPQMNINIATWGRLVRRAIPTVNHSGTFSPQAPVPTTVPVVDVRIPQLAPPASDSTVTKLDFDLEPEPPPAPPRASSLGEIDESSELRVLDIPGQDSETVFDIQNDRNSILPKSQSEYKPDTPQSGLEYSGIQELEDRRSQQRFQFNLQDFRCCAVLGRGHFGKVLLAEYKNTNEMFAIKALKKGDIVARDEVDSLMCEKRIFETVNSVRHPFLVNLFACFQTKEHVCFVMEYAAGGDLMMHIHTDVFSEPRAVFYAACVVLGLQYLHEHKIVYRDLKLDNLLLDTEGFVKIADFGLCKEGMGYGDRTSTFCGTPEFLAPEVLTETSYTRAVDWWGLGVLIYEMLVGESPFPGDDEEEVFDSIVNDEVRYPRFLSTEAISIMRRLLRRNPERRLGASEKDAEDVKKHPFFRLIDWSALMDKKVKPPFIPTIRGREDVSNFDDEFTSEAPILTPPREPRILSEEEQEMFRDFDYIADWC
In experiment [16] the target is T4, Protein kinase C zeta type (Homo sapiens). Nature of the experiment: Activation of PKCzeta at 2 uM relative to control.
Experiment [17] is described as follows: Activation of MSK at 2 uM relative to control.
Experiment [18] in a line: Activation of RSK at 2 uM relative to control.
The nature of experiment [19]: Activation of RSK at 50 uM relative to control.
Experiment [20] in a line: Activation of MSK at 50 uM relative to control.

In experiment [1], `O=C(CC(c1ccccc1)C(C(=O)O)C(=O)O)c1ccc(Oc2ccccc2)cc1` (racemic) gave a max activation of 7. On the same count and under the same terms, as for `CCc1ccc(C(=O)CC(CC(=O)O)c2ccccc2)cc1` (racemic), the figure is 2. For `O=C(CC(c1ccc(Cl)cc1)C(C(=O)O)C(=O)O)c1ccc(C(F)(F)F)cc1` (racemic), the max activation in experiment [1] is 3.5. In experiment [1], `O=C(C[C@H](c1ccccc1)C(C(=O)O)C(=O)O)c1ccc(C(F)(F)F)cc1` showed a max activation of 5.5. Still for that read-out and setting: as for `O=C(O)CC(CC(=O)c1ccc(C(F)(F)F)cc1)c1ccc(Cl)cc1` (racemic), the entry is “inactive”. Regarding `O=C(CC(c1ccccc1)C(C(=O)O)C(=O)O)c1ccc(I)cc1` (racemic), in experiment [2], the Activity is 30.9 µM. For the same compound, in experiment [3], the half-maximal effective concentration (EC50) came to 60 µM. The ΔTm in experiment [4] is 5.2 °C. In addition, the max activation in experiment [1] was found to be 4. Turning to `O=C(O)/C=C(/CCc1ccc(Cl)cc1)c1ccccc1`, the result in experiment [5], in experiment [6], in experiment [8], in experiment [9], in experiment [10] and in [11] was inactive. Besides, the result in [12], in experiment [14], in experiment [15] and in experiment [16] was inactive. The results for the Activity in [7] and in experiment [13] were 74% and 84%, respectively. With `O=C(CC(c1ccccc1)C(C(=O)O)C(=O)O)c1ccc2c(ccc3ccccc32)c1` (racemic), in experiment [1], the max activation amounted to 3.7. For the compound `O=C(CC(c1ccccc1)C(C(=O)O)C(=O)O)c1ccc2c(c1)[nH]c1ccccc12` (racemic), in experiment [2], the Activity was 18.2 µM. For the same compound, in experiment [3], the EC50 was determined as 30.2 µM. In [4], the ΔTm stood at 4.9 °C. For the same compound, the max activation in experiment [1] amounted to 3.6.

`O=C(CC(c1ccccc1)C(C(=O)O)C(=O)O)c1ccc2ccccc2c1` (racemic) registered a max activation in experiment [1] of 4.

Turning to `O=C(CC(c1ccc(Cl)cc1)C(C(=O)O)C(=O)O)c1ccc(O)cc1` (racemic), in experiment [1], the max activation entry is “inactive”.

In turn, `O=C(O)CC(CC(=O)c1ccc(I)cc1)c1ccccc1` (racemic) registered a max activation in experiment [1] of 4. Still for that read-out and setting: the value for `O=C(O)CC(CC(=O)c1ccc2ccccc2c1)c1ccc2ccccc2c1` (racemic) was 3.4. As to `O=C(O)CC(CC(=O)c1ccc2ccccc2c1)c1ccccc1` (racemic), the max activation in experiment [1] stood at 2.5. As for `O=C(O)CC(CC(=O)c1ccc(Cl)cc1)c1ccc(Cl)cc1` (racemic), the max activation result in experiment [1] is “inactive”. `O=C(CC(c1ccccc1)C(C(=O)O)C(=O)O)c1c[nH]c2ccccc12` (racemic): in experiment [1], the max activation came out at 3. Still for that read-out and setting: as for `O=C(O)CC(CC(=O)c1ccc2c(ccc3ccccc32)c1)c1ccccc1` (racemic), the figure is 1.5. For the compound `O=C(CC(c1ccc2ccccc2c1)C(C(=O)O)C(=O)O)c1ccc(I)cc1` (racemic), the Activity in experiment [2] was 18.9 µM. Moreover, in experiment [3], the response was half-maximal at 13 µM (EC50). The shift in melting temperature (ΔTm) in experiment [4] was 2.4 °C. Further, the max activation in experiment [1] turned out to be 3.6.

`O=C(O)CC(CC(=O)c1ccc(Cl)cc1)c1ccccc1` (racemic) had a max activation in [1] of 3. Still for that read-out and setting: as for `CCc1ccc(C(=O)CC(c2ccc(Cl)cc2)C(C(=O)O)C(=O)O)cc1` (racemic), the figure is 3; as for `O=C(O)CC(CC(=O)c1ccc(C(F)(F)F)cc1)c1ccccc1` (racemic), 4; as for `COc1ccc2cc(C(=O)CC(c3ccccc3)C(C(=O)O)C(=O)O)ccc2c1` (racemic), 3.6. In turn, `O=C(CC(c1ccc(Cl)cc1)C(C(=O)O)C(=O)O)c1ccc(I)cc1` (racemic) came in with a max activation in experiment [1] of 3.8.

As for `O=C(CC(c1ccc(Cl)cc1)C(C(=O)O)C(=O)O)c1ccc(Br)cc1` (racemic), the max activation in [1] stood at 3.

For `O=C(CC(c1cc(-c2ccccc2)cs1)C(C(=O)O)C(=O)O)c1ccc(C(F)(F)F)cc1` (racemic), the max activation entry in experiment [1] was “inactive”. The same measure, in the same setting: as for `O=C(CC(c1ccc2ccccc2c1)C(C(=O)O)C(=O)O)c1ccc2ccccc2c1` (racemic), the figure is 4.8; as for `O=C(C[C@@H](c1ccccc1)C(C(=O)O)C(=O)O)c1ccc(C(F)(F)F)cc1`, 2. `O=C(O)CC(CC(=O)c1cccc(Cl)c1)c1ccccc1` (racemic) registered a max activation in experiment [1] of 2.5. The compound `O=C(O)CC(CC(=O)c1ccc2cc(O)ccc2c1)c1ccccc1` (racemic) displayed a max activation in experiment [1] of 3. On the same count and under the same terms, the value for `CCc1ccc(C(=O)CC(c2ccccc2)C(C(=O)O)C(=O)O)cc1` (racemic) was 5; that for `O=C(CC(c1ccc(Cl)cc1)C(C(=O)O)C(=O)O)c1ccc(Cl)cc1` (racemic) was 2.

With `O=C(CC(c1ccccc1)C(C(=O)O)C(=O)O)c1ccc(Cl)cc1` (racemic), the result in [17], in [5], in [6], in experiment [7], in [18] and in experiment [9] was inactive. Besides, the outcome in experiment [10], in experiment [11], in experiment [12], in experiment [14], in experiment [15] and in experiment [20] was inactive. In experiment [16], the result was inactive. The Activity came out at 84% in experiment [8], 160% in experiment [19] and 47% in [13]. This compound showed a max activation in experiment [1] of 4.

Compound `O=C(CC(c1ccccc1)C(C(=O)O)C(=O)O)c1cccc(Cl)c1` (racemic) came in with a max activation in [1] of 2.6. Compound `O=C(O)CC(CC(=O)c1ccc(Br)cc1)c1ccccc1` (racemic) came in with a max activation in experiment [1] of 2. In turn, `O=C(O)CC(CC(=O)c1ccc(Oc2ccccc2)cc1)c1ccccc1` (racemic) yielded a max activation in experiment [1] of 2.8. Same read-out and setting: the value for `O=C(O)CC(CC(=O)c1ccc(I)cc1)c1ccc(Cl)cc1` (racemic) was 2.5; that for `O=C(CC(c1ccccc1)C(C(=O)O)C(=O)O)c1ccc(Br)cc1` (racemic) was 3.7.

In general, EC50 refers to the midpoint of the concentration-response curve. Higher therefore signals weaker potency. In general, ΔTm refers to the change in melting temperature against a reference sample.
